Source: PubChem BioAssay
KCNK9 inh: inhibitors of human KCNK9 two-pore domain potassium channel. Q9NPC2. HEK293 KCNK9, FluxOR thallium flux fluorescence; hits give low values. B-score at 10 µM. actives 1.2% (n = 310,000);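 active means ratio B-score over 3 SD below the library mean, with starting fluorescence within 5 SD of its mean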;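 further: negative B-score means less thallium flux so channel inhibition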
Target sequence (Q9NPC2 whole entry, looked up, the tested form may be a part): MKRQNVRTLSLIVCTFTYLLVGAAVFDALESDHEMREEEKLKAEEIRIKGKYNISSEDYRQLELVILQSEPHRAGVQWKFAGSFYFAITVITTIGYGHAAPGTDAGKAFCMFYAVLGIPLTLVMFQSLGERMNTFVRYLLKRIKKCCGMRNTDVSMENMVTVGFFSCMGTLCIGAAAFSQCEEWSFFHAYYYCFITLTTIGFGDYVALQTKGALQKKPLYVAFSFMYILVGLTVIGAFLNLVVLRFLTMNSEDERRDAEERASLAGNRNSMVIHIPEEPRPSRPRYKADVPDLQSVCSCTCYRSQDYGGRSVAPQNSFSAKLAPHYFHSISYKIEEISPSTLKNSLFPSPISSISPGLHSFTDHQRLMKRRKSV
KCNQ1 block: inhibitors of human KCNQ1 potassium channel; P51787; CHO-K1 KCNQ1, FluxOR thallium flux fluorescence; hits give high values; B-score at 10 µM; actives 1.3% (n = 310,000); AID 2642;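 active means compounds whose thallium flux B-score, printed positive for inhibition, exceeds three library SD while starting fluorescence stays within three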;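 further: channel opened by potassium depolarization with thallium stimulus after 20 min compound exposure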
PHOSPHO1 inh: PHOSPHO1 (human) inhibition; recombinant PHOSPHO1, absorbance phosphatase assay; inhibition, % at 13.3 µM; actives 1.1% (n = 290,000); Q8TCT1; in the data active means inhibition above about 60%
Target sequence (Q8TCT1 whole entry, looked up): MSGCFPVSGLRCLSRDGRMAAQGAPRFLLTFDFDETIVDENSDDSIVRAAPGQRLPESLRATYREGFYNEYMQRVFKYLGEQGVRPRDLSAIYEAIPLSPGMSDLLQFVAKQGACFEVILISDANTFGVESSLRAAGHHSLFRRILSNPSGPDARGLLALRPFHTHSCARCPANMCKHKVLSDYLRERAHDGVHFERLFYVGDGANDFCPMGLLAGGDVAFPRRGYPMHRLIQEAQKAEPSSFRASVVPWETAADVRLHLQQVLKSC
KCNK3 inh: human KCNK3 channel inhibition, primary screen | AID 602410 | CHO-KCNK3 thallium flux, FluxOR fluorescence; hits give low values | O14649 | actives 0.84% (n = 340,000) | B-score at 10 µM;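 active means B-score under library mean minus 4 SD, starting fluorescence ratio at most library mean plus 5 SD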;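 further: more negative B-score means stronger inhibition of thallium flux through KCNK3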
hERG protect: shields human hERG channel from block by proarrhythmic agents | Q12809 | CHO-hERG, FluxOR thallium flux, dofetilide IC70 present | activation (rescue from dofetilide block), less the hit threshold, % at 10 µM | actives 0.51% (n = 310,000) | AID 1511;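 active means activation above the mean of controls blocked by dofetilide plus 5 SD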;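 further: thallium influx through hERG after potassium depolarization seen as dye fluorescence rise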
KCNQ1 act: human KCNQ1 channel potentiation or activation; P51787; CHO-K1 KCNQ1, thallium flux FluxOR fluorescence; hits give high values; B-score at 10 µM; actives 0.35% (n = 310,000);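 active means fluorescence ratio B-score, a plate-corrected score, at least three library SD, with initial intensity B-score within 5 SD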
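System: CHO-K1 cells stably expressing KCNQ1 / Medium: assay buffer for compound exposure, DMSO matched across wells / Reagent: thallium- and potassium-containing depolarizing buffer / Compound: one concentration, matched DMSO / Incubation: 20 min compound pretreatment at room temperature / Measured by: kinetic FluxOR fluorescence, 10 s baseline plus 110 s post-stimulus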
* marks the source's active call; other numbers are inactive results; i = inactive; / = no result shown. Hits are enriched below; roughly 4% of the tested compounds scored in any of these assays.

SMILES | KCNK9 inh | KCNQ1 block | PHOSPHO1 inh | KCNK3 inh | hERG protect | KCNQ1 act
COc1cccc(N=Nc2c(N)[nH]n3c(=O)cc(-c4ccccc4)nc23)c1 | i | i | -15.2 | i | -7.2 | i
CCN(Cc1cnn(C)c1)C(=O)c1cc(COc2ccc(F)cc2F)on1 | i | i | 34.3 | i | -18.1 | i
Clc1ccc(-c2cc(CN3CCCCC3)no2)cc1Cl | i | i | / | i | -6.8 | i
COc1ccc(Nc2c3c(nc4ccc(C)cc24)CCC3)cc1 | i | 8* | 52.2 | i | -10.4 | i
CC(=O)c1ccccc1NS(=O)(=O)c1cccc2nsnc12 | i | i | 20.1 | i | -3.1 | i
C(=N\Nc1nn[nH]n1)/c1ccccc1 | i | i | 71.0* | i | -8.8 | i
O=C1C=CC(=O)N1c1cccc(-c2ccccc2)c1 | i | i | 78.2* | i | -10.9 | i
COc1ccc(/C=N/NC(=O)C(=O)/C=C2\NC3(CCCC3)Cc3ccccc32)cc1 | -6.62* | i | -3.9 | i | -6.0 | i
CCC(Sc1nc(-c2ccccc2)c(-c2ccccc2)[nH]1)C(=O)O (centres undefined) | i | i | 42.2 | i | -5.2 | i
CCOc1ccc(NC(=S)N(CCc2c(C)[nH]c3ccc(C)cc23)Cc2ccco2)cc1 | i | i | -1.2 | i | -15.9 | i
COc1ccc(CCNC(=O)CSc2nc(-c3ccco3)cc(C(F)(F)F)n2)cc1 | i | i | 9.2 | i | -2.1 | i
CCOc1cccc(C(=O)Nc2cccc(-c3nnc(-c4ccc(C)cc4)o3)c2)c1 | i | i | 0.2 | i | -10.1 | i
COc1ccccc1/C=C/CN1CCC(Oc2cc(C(=O)NC3CC3)ccc2OC)CC1 | i | i | 64.9* | i | -12.4 | i
COc1ccc(-c2csc3ncnc(N4CCN(S(=O)(=O)c5cccc(C(F)(F)F)c5)CC4)c23)cc1 | -7.11* | i | / | i | -11.6 | i
CC1CCN(S(=O)(=O)c2ccc(NC(=O)c3cccs3)cc2)CC1 | i | i | -27.7 | i | -6.8 | i
CCCCN(CC)C(=O)CN1C(=O)c2ccccc2C1=O | i | i | -9.4 | i | -9.0 | i
COC(=O)CCC(=O)NNC(=O)Cc1ccccc1 | i | i | 49.0 | i | -5.7 | i
CCOC(=O)C(C)Sc1nc(-c2ccccc2)nc2ccccc12 (centres undefined) | -7.63* | i | 24.9 | i | -15.9 | i
COc1ccc(/C=C2\C(=O)c3ccccc3OC2c2ccccc2)cc1 (centres undefined) | -6.7* | i | 3.8 | i | -6.0 | i
O=C(Nc1cccc(NC(=O)c2nccc3ccccc23)c1)c1ccco1 | / | / | 20.2 | i | / | /
O=C(Nc1ccccc1)c1cccc(N2C(=O)CCC2=O)c1 | i | i | -11.3 | i | -5.7 | i
COc1ccc(S(=O)(=O)N2CCOC2CNC(=O)C(=O)NCc2ccc3c(c2)OCO3)cc1OC (centres undefined) | i | i | 14.7 | i | -2.6 | i
CCCNC(=O)COc1coc(CN2CCN(C(=O)c3ccco3)CC2)cc1=O | i | i | / | i | -11.1 | i
S=C(Nc1ccccc1)N1CCc2ccccc21 | i | i | 54.8 | i | -10.0 | i
Cc1sc2ncnc(SCC(=O)c3ccc(O)cc3O)c2c1C | i | i | 14.9 | i | 1.2 | 8*
SMILES | KCNK9 inh | KCNQ1 block | PHOSPHO1 inh | KCNK3 inh | hERG protect | KCNQ1 act
COCC1CCN(C(=O)c2cc(COc3ccc(C)c(C)c3)on2)C1 (centres undefined) | i | i | 37.0 | i | -4.6 | i
CCOc1ccc2nc(/N=C/c3nc(-c4ccc(Br)cc4)oc3O)sc2c1 | i | i | -2.4 | i | 6.7* | 25*
S=c1nc(-c2ccccc2)[nH]c2ccccc12 | i | i | -25.2 | i | 113.4* | 52*
COC(=O)C1=C(C)N(Cc2ccc(C)cc2)C(=O)/C1=C\c1cc(OC)c(OC)c(OC)c1 | -6.59* | i | -15.4 | i | -13.6 | i
COc1ccc(C(CC(=O)c2ccccc2)CC(=O)c2ccccc2)cc1 | -7.15* | i | -21.3 | i | -2.8 | i
COC(=O)C(CC(C)C)NC(=O)c1ccc([N+](=O)[O-])c(C)c1 (centres undefined) | i | i | 50.1 | i | 4.6* | i
c1ccc2c(c1)OCC(c1nnc3sc(-c4ccc5c(c4)OCO5)nn13)O2 (centres undefined) | i | i | 83.5* | i | -8.7 | i
Cn1c(=O)c2c(nc(N3CCN(c4ccc([N+](=O)[O-])cc4)CC3)n2C)n(C)c1=O | i | i | 51.9 | i | -8.1 | i
CSc1ccc(/C=C(\NC(=O)c2ccc(C)cc2)C(=O)NN)cc1 | i | i | 24.0 | i | -6.2 | i
O=C(NC1CC1)c1ccc2c(c1)C1C3CCC(C3)C1C(c1ccccc1)N2 (centres undefined) | i | i | 3.9 | i | 5.2* | i
Cc1ccc(C)c(Nc2nc3nonc3nc2N2CCOCC2)c1 | i | i | 61.1* | i | -3.8 | i
S=C(NCCc1ccccc1)N1CCn2cccc2C1c1cccnc1 (centres undefined) | i | i | -13.0 | i | -12.4 | 15*
COc1cccc(C(=O)CSc2nnc(-c3cc(OC)cc(OC)c3)o2)c1 | i | i | 36.5 | i | 6.2* | i
O=C(N/N=C/c1cn(-c2ccccc2)nc1-c1cc2ccccc2o1)c1ccncc1 | i | i | 15.8 | i | -6.8 | i
Cc1ccc(C)c2nc3sc(C(=O)N4CCOCC4)c(N)c3cc12 | i | i | 28.3 | i | -16.4 | i
CC(=O)N1CCN(C(=S)c2ccc(N(C)C)cc2)CC1 | i | i | 89.7* | i | 0.3 | i
O=C(/C=C/c1cccc(Br)c1)N1CCN(c2cccc(C(F)(F)F)c2)CC1 | i | i | 44.2 | i | -6.6 | i
CO/N=C/c1ccc(N2CCN(C(=O)c3ccc(C)cc3)CC2)c([N+](=O)[O-])c1 | i | i | 15.8 | i | -12.6 | i
Cc1cc(C)cc(C(=O)NC(CC(N)=O)c2ccc(N3CCCCCC3)c([N+](=O)[O-])c2)c1 (centres undefined) | i | 7* | 35.7 | i | -9.2 | i
Cc1cc(N2CCC(C(=O)NC3CC3)CC2)nc(-c2ccccc2)n1 | i | i | -8.5 | i | -6.7 | i
CCN(C(=O)CSc1cc(C)c2ccccc2n1)C1CCS(=O)(=O)C1 (centres undefined) | i | i | 20.4 | i | -7.4 | i
CS(=O)(=O)N(Cc1ccc(Cl)cc1)c1ccc(C(=O)N2CCN(c3ccccc3)CC2)cc1 | i | i | 99.8* | i | -7.0 | i
CCn1c(=O)c(C(=O)NCCCc2ccccc2)c(O)c2ccccc21 | i | 6* | 34.0 | i | -6.7 | i
COC(=O)c1c(NC(=O)COC(=O)CNC(=O)c2ccco2)sc(C)c1C | i | i | -11.2 | i | -7.6 | i
O=C(CCc1cn2ccccc2n1)NC1CCCc2c1cnn2-c1ccccc1F (centres undefined) | i | i | 75.4* | i | -11.6 | i
